Data published in ChEMBL document CHEMBL1143333, “Amide derivatives of ethacrynic acid: synthesis and evaluation as antagonists of Wnt/beta-catenin signaling and CLL cell survival” (Bioorg Med Chem Lett, 2009).

Tests used:
[1] = Inhibition of Wnt/beta-catenin signaling in human SW480 cells by fluorimetry
[2] = Cytotoxicity against human CLL cells after 48 hrs by MTT method; assay type: functional, cell-based
Outline: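 Freshly isolated CLL cells plated at 2.5 × 10^5 per well and exposed to compounds for 48 h. MTT added at 1/10 volume of a 5 mg/mL stock, followed by overnight incubation at 37 °C before read-out of viability.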

Structure (SMILES) | IC50 [1] | EC50 [2]
C=C(CC)C(=O)c1ccc(OCC(=O)NCC(=O)O)c(Cl)c1Cl | > 50 µM | > 25 µM
C=C(CC)C(=O)c1ccc(OCC(=O)Nc2ccc3nc[nH]c3c2)c(Cl)c1Cl | 3.62 µM | 3.2 µM
C=C(CC)C(=O)c1ccc(OCC(=O)NCCc2c[nH]c3ccccc23)c(Cl)c1Cl | 10.7 µM | 5.9 µM
C=C(CC)C(=O)c1ccc(OCC(=O)Nc2ccc(O)c(Cl)c2)c(Cl)c1Cl | 3.8 µM | 5.5 µM
C=C(CC)C(=O)c1ccc(OCC(=O)Nc2ccc(C(=O)O)cn2)c(Cl)c1Cl | > 50 µM | 14.9 µM
C=C(CC)C(=O)c1ccc(OCC(=O)NC(CS)C(=O)OCC)c(Cl)c1Cl (centres undefined) | > 50 µM | 4.8 µM
C=C(CC)C(=O)c1ccc(OCC(=O)Nc2ccc3cc(C(=O)O)ccc3c2)c(Cl)c1Cl | 2.93 µM | 3.7 µM
C=C(CC)C(=O)c1ccc(OCC(=O)Nc2ccc(O)c([N+](=O)[O-])c2)c(Cl)c1Cl | 4.23 µM | 7.4 µM
C=C(CC)C(=O)c1ccc(OCC(=O)NC2CCN(CC(=O)OC)CC2)c(Cl)c1Cl | > 50 µM | 10.6 µM
C=C(CC)C(=O)c1ccc(OCC(=O)Nc2cccc(C(=O)O)c2)c(Cl)c1Cl | 5.85 µM | 20.6 µM
C=C(CC)C(=O)c1ccc(OCC(=O)Nc2ccc(Cl)c(C(=O)O)c2)c(Cl)c1Cl | > 50 µM | 15.9 µM
C=C(CC)C(=O)c1ccc(OCC(=O)NCCN2CCOCC2)c(Cl)c1Cl | > 50 µM | 6.4 µM
C=C(CC)C(=O)c1ccc(OCC(=O)Nc2ccc(CC(=O)O)cc2)c(Cl)c1Cl | > 50 µM | 3.2 µM
C=C(CC)C(=O)c1ccc(OCC(=O)Nc2ccc(C#N)cc2)c(Cl)c1Cl | 6.84 µM | 7.8 µM
C=C(CC)C(=O)c1ccc(OCC(=O)Nc2ccc3c(c2)C(O)N=NC3O)c(Cl)c1Cl (centres undefined) | 6.58 µM | 8.5 µM
C=C(CC)C(=O)c1ccc(OCC(=O)Nc2ccc(C(=O)NC(CCC(=O)OCC)C(=O)OCC)cc2)c(Cl)c1Cl (centres undefined) | 2.61 µM | 2.1 µM
C=C(CC)C(=O)c1ccc(OCC(=O)Nc2ccc3c(C)cc(=O)oc3c2)c(Cl)c1Cl | 2.63 µM | 2.8 µM
C=C(CC)C(=O)c1ccc(OCC(=O)Nc2ccc(S(=O)(=O)O)cc2)c(Cl)c1Cl | > 50 µM | > 25 µM
C=C(CC)C(=O)c1ccc(OCC(=O)Nc2cc(Cl)ccc2C(=O)O)c(Cl)c1Cl | 9.62 µM | 13.8 µM
C=C(CC)C(=O)c1ccc(OCC(=O)Nc2ccc(/C=C/C(=O)OCC)cc2)c(Cl)c1Cl | 3.79 µM | 1.7 µM
C=C(CC)C(=O)c1ccc(OCC(=O)Nc2ccc(Cc3ccc(N4C(=O)C5C6C=CC(C6)C5C4=O)cc3)cc2)c(Cl)c1Cl (centres undefined) | 2.93 µM | 1.8 µM

Structure (SMILES) | IC50 [1] | EC50 [2]
C=C(CC)C(=O)c1ccc(OCC(=O)Nc2ccc3c(c2)C(=O)NC3=O)c(Cl)c1Cl | 4.88 µM | 2.5 µM
C=C(CC)C(=O)c1ccc(OCC(=O)Nc2ccc(C(=O)O)cc2)c(Cl)c1Cl | 5.81 µM | 5 µM
C=C(CC)C(=O)c1ccc(OCC(=O)NCCCN2CCCC2=O)c(Cl)c1Cl | > 50 µM | 13.8 µM
C=C(CC)C(=O)c1ccc(OCC(=O)Nc2cc(OC)c(OC)cc2C(=O)O)c(Cl)c1Cl | > 50 µM | 21.9 µM
C=C(CC)C(=O)c1ccc(OCC(=O)Nc2ccc3c(c2)C(=O)c2ccccc2C3=O)c(Cl)c1Cl | 2.97 µM | 2.1 µM
C=C(CC)C(=O)c1ccc(OCC(=O)O)c(Cl)c1Cl [ETHACRYNIC ACID] | 32.7 µM | 9.9 µM
C=C(CC)C(=O)c1ccc(OCC(=O)Nc2ccc(C(=O)O)c(O)c2)c(Cl)c1Cl | > 50 µM | > 25 µM
C=C(CC)C(=O)c1ccc(OCC(=O)Nc2ccc(/C=C/C(=O)NO)cc2)c(Cl)c1Cl | 1.81 µM | 2.6 µM
C=C(CC)C(=O)c1ccc(OCC(=O)Nc2nc3ccccc3s2)c(Cl)c1Cl | 4.86 µM | 1.5 µM
C=C(CC)C(=O)c1ccc(OCC(=O)Nc2ccc(C(=O)OC)cc2)c(Cl)c1Cl | 11.4 µM | 4.1 µM
C=C(CC)C(=O)c1ccc(OCC(=O)NO)c(Cl)c1Cl | 9.89 µM | 4.5 µM
C=C(CC)C(=O)c1ccc(OCC(=O)Nc2ccc(/C=C/C(=O)O)cc2)c(Cl)c1Cl | 2.51 µM | 3 µM
C=C(CC)C(=O)c1ccc(OCC(=O)Nc2ccc(C(C)=O)cc2)c(Cl)c1Cl | 5.06 µM | 3.9 µM
C=C(CC)C(=O)c1ccc(OCC(=O)NCO[N+](=O)[O-])c(Cl)c1Cl | > 50 µM | 4.1 µM
C=C(CC)C(=O)c1ccc(OCC(=O)NCC2CCC(C(=O)O)CC2)c(Cl)c1Cl (centres undefined) | > 50 µM | 8 µM
C=C(CC)C(=O)c1ccc(OCC(=O)NCCO)c(Cl)c1Cl | > 50 µM | > 25 µM
C=C(CC)C(=O)c1ccc(OCC(=O)Nc2ccc(C(N)=O)cc2)c(Cl)c1Cl | 4.76 µM | 3.7 µM
C=C(CC)C(=O)c1ccc(OCC(=O)Nc2nc(/C(=N\OC)C(=O)O)cs2)c(Cl)c1Cl | > 50 µM | > 25 µM
CCC(C)C(=O)c1ccc(OCC(=O)O)c(Cl)c1Cl (centres undefined) | > 50 µM | > 25 µM
C=C(CC)C(=O)c1ccc(OCC(=O)Nc2ccc(O)cc2)c(Cl)c1Cl | > 50 µM | 6.4 µM
C=C(CC)C(=O)c1ccc(OCC(=O)Nc2ccc([C@]3(CC)CCC(=O)NC3=O)cc2)c(Cl)c1Cl | 4.42 µM | 2.8 µM
